Reference: publication PMC8892239 (EFSA Journal, 2022)
Converted amounts (≈) assume the structure as drawn. “And” between values parts separate entries of the source, which are not always exact repeats. Identical values can stand only once. Like-named read-outs stand apart in the source and are kept apart here.

How the values were obtained:
Pisum sativum (pea) = experiment: Seedling emergence and seedling growth test, OECD 208; type: in vivo; details: 21 days
How it was run: (§1)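 Soil was spiked with the test compound; measured concentrations were checked against nominal. From 50% emergence in controls, emergence, survival and visible phytotoxicity were recorded weekly for 21 days. At the end, emergence, survival, shoot fresh weight and visible damage were recorded. Effect concentrations were derived from dose–response curves.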

dairy cows = experiment: 36-day feeding study with lactating cows; type: in vivo, Holstein cows; details: up to 10× the maximum recommended level, fed for 36 days
[1] = Stability of EQ in complete feed for chickens for fattening; type: physicochemical; details: 50, 150 or 500 mg EQ/kg feed
Avena sativa (oat) = experiment: Seedling emergence and seedling growth test, OECD 208; type: in vivo
How it was run: as §1

Atlantic salmon = experiment: Tolerance study in Atlantic salmon; type: in vivo, Salmo salar L.
soil microflora = experiment: Nitrogen Transformation Test, OECD 216
How it was run: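 Soil nitrogen transformation test per OECD 216, assessed on day 28. An effect was judged as deviation from control, with 25% as the criterion. A maximum variation below 15% was the validity criterion.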

[2] = test system: Brassica napus (oilseed rape); experiment: Seedling emergence and seedling growth test, OECD 208; type: in vivo; details: 21 days
How it was run: as §1

Adsorption coefficient = type: physicochemical
How it was run: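 Koc estimated under GLP per OECD 121 from the HPLC retention time of the test compound. Runs were done at pH 6.5 and at pH 2.5 because the compound ionises at soil-relevant pH.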

[3] = Metabolism of 14C-EQ in liver slices; type: in vitro ADME, rat, laying hen and goat; details: 10 and 100 µM, 37°C, 2 h
weaned piglets = experiment: Tolerance study in weaned piglets; type: in vivo
How it was run: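 128 piglets (Pietrain × crossbred, both sexes) entered the study at 28 days old and 8.1 kg. They were housed four per pen (two males, two females) in 32 pens and acclimatised for 6 days. Four mash diets were fed: 0, 50, 150 or 300 mg/kg feed, with eight replicate pens per diet.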

[4] = Forced degradation of EQ in compound feed; type: physicochemical
male BALB/c mice = experiment: Subchronic; type: in vivo, mouse; details: EQ 5,000 mg/kg feed, after 10 days, mice refused their feed
How it was run: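 Groups of 10 BALB/c mice were fed the dimer for 90 days. Nominal levels were 0, 0.1, 1, 100, 1,000, 3,000 and 5,000 mg/kg feed, equal to 0, 0.015, 0.081, 10, 99, 286 and 518 mg/kg bw per day. A parent-compound group started at 5,000 mg/kg feed, was reduced to 1,000 mg/kg feed and was later excluded. BMD modelling used a 10% (or 20%) benchmark response.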

[5] = at 25°C; ref EFSA, 2010; cited from earlier work
[6] = cited from earlier work; for Water solubility: ref EFSA, 2010
terrestrial plants = experiment: Seedling emergence and seedling growth test, OECD 208, three plant species; type: in vivo, Avena sativa, Brassica napus, Pisum sativum
How it was run: as §1

[7] = Assessment of secondary poisoning
Lumbriculus variegatus = experiment: Water-sediment test, OECD 225, 28 days; type: in vivo
How it was run: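 Lumbriculus variegatus test per OECD 225 in spiked artificial sediment, run for 28 days. Nominal levels were 18.8, 37.5, 75, 150, 300 and 600 mg/kg sediment DW, with four replicates each. An untreated control and a solvent control were run, six replicates each.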

Daphnia magna = experiment: 48-h semi-static acute toxicity test, OECD 202; type: in vivo; details: read-out: 48h EC50 (immobilization)
laying hens = experiment: Tolerance study in laying hens; type: in vivo, HyLine Brown layers; details: 50 mg ethoxyquin/kg feed
Risk characterisation = experiment: Risk characterisation
How it was run: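 For each compartment, a PNEC was derived by dividing the NOEC (or EC10 where indicated) by an assessment factor. Risk was expressed as the PEC/PNEC ratio.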

[8] = test system: Pacific oyster Crassostrea gigas; experiment: 24-h embryo-larval developmental test; type: in vivo; details: initially measured concentrations
[9] = Residues of EQ and metabolites/TPs in laying hen tissues and eggs; type: in vivo, laying hens; details: liquid egg, control (0 mg EQ/kg feed); LOQ 2 µg/kg whole egg
How it was run: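 Liver, kidney, muscle and skin/fat were taken from eight hens per group after 56 days of feeding. Twelve eggs per treatment were collected: four per day on three consecutive days at the end of the study. EQ, EQDM, EQI, DHEQ, DEQ and metabolites A–C were measured. LOQs: EQ 0.5 (muscle) to 2 (other tissues) µg/kg; EQDM 0.5–1 µg/kg; EQI 1.5 µg/kg; DHEQ 0.5 µg/kg; whole egg 2 µg/kg per analyte.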

[10] = 5,000 mg/kg feed (EQ4), 90 days
[11] = 10,000 mg/kg feed (EQ5), 90 days

For `CCOc1ccc2c(c1)C(C)=CC(C)(C)N2` [EQ, 6‐ethoxy‐1,2‐dihydro‐2,2,4‐trimethylquinoline], the “EC50, shoot fresh weight” value (Pisum sativum (pea)) was 181.3 mg/kg, the “effect on performance parameters” value (dairy cows) was “had no influence on the performance parameters” and the EQ losses ([1]; after 90 days at 40°C, 75% RH) was “about 80%”. For the same compound, the EQ losses ([1]; after 90 days, ambient conditions) was 30–50%, the “EC50, shoot fresh weight” value (Avena sativa (oat); 21 days) was 242.2 mg/kg and the “effects on seedling emergence and survival of emerged seedlings” value (Avena sativa (oat); up to 1,000 mg test item/kg soil DW) was “No adverse effects”. It also gave a condition factor (Atlantic salmon; 5,000 mg/kg feed (EQ4)) of 1.3 g/mL, a daily feed intake (Atlantic salmon; 5,000 mg/kg feed (EQ4)) of 2.9 g/fish per day and a specific growth rate (Atlantic salmon; 5,000 mg/kg feed (EQ4)) of 0.8 % bw per day. It also gave a total feed intake (Atlantic salmon; 5,000 mg/kg feed (EQ4)) of 255 g/fish, a bw gain (Atlantic salmon; [10]) of 276 g and a final bw (Atlantic salmon; [10]) of 537 g. The condition factor (Atlantic salmon; 10,000 mg/kg feed (EQ5)) was 1.1 g/mL, the daily feed intake (Atlantic salmon; 10,000 mg/kg feed (EQ5)) was 1.1 g/fish per day and the final salmon length (Atlantic salmon; 10,000 mg/kg feed (EQ5)) was 29 cm. For the same compound, the specific growth rate (Atlantic salmon; 10,000 mg/kg feed (EQ5)) was 0.1 % bw per day, the total feed intake (Atlantic salmon; 10,000 mg/kg feed (EQ5)) was 100 g/fish and the bw gain (Atlantic salmon; [11]) was 38 g. The final bw (Atlantic salmon; [11]) was 301 g, the mortality (Atlantic salmon; up to 10,000 mg/kg feed, 90 days) was “No fish died” and the deviation from control (soil microflora; day 28, 10.70 mg test item/kg soil DW) was less than 25%. For the same compound, the “effect on soil nitrogen transformation” value (soil microflora; day 28, highest tested concentration 10.70 mg test item/kg soil DW) was “no adverse effects”, the “EC50, shoot fresh weight” value [2] was 155.6 mg/kg and the “Koc (used for Phase II exposure assessment)” value (Adsorption coefficient) was 331 L/kg. For the same compound, the “Log Koc” value (Adsorption coefficient; pH 2.5) was 1.55, the “estimated Koc” value (Adsorption coefficient; pH 2.5) was 35 and the “Log Koc” value (Adsorption coefficient; pH 6.5) was 2.52. For the same compound, the “estimated Koc” value (Adsorption coefficient; pH 6.5) was 331, the extent of metabolism [3] was “metabolised extensively” and the “number of metabolites identified” value ([3]; irrespective of origin) was 17. For the same compound, the zootechnical parameters (weaned piglets; 50, 150 or 300 mg/kg feed, 42 days) was “not different from those of the control group”, the margin of safety (weaned piglets; maximum use level 50 mg ethoxyquin/kg feed) was “at least six” and the “share of the lost EQ identified as DMEQ, EQI and EQDM” value ([4]; H2O2) was “around 56%”. For the same compound, the EQ oxidised ([4]; H2O2, after 4 h) was 83%, the EQ oxidised ([4]; H2O2, spontaneously) was 75% and the “loss of initial body weight” value (male BALB/c mice) was 11%. The Vapour pressure [5] was 3.46 × 10^–2 at 25 °C Pa, the Water solubility ([6]; pH 5, 20°C) was 101 µg/mL and the Water solubility ([6]; pH 7, 20°C) was 60 µg/mL. For the same compound, the “Solubility at pH 7 (input for PEC)” value ([6]; pH 7) was 60 mg/L, the Water solubility ([6]; pH 9, 20°C) was 70 µg/mL and the “concentration with statistically significant effects on shoot fresh weight” value (terrestrial plants; all species tested) was 111 mg test item/kg soil DW. For the same compound, the EC10 (terrestrial plants; lowest calculated, 21 days) was 55.8 mg test item/kg soil DW, the “lowest calculated EC50” value (terrestrial plants; shoot fresh weight, 21 days) was 155 mg test item/kg soil DW and the PECfish/PNECoral [7] was 1. For the same compound, the NECoral ([7]; from NOEC 80 mg/kg feed, assessment factor of 90) was 0.89 mg/kg, the PECfish/PNECoral ([7]; listed as Ethoxyquin) was 1.0 and the “EC10 for total number of worms/reproduction and total biomass per replicate” value (Lumbriculus variegatus) was 148 mg test item/kg sediment DW and 148 ^* mg test item/kg sediment DW. For the same compound, the “NOEC for total number of worms and reproduction” value (Lumbriculus variegatus) was 150 mg test item/kg sediment DW, the mortality (Lumbriculus variegatus; 300 mg/kg sediment DW) was 50% and the mortality (Lumbriculus variegatus; 600 mg/kg sediment DW) was 100%. The EC50 (Daphnia magna) was 2.48 µg/mL (≈ 11.4 µM), the margin of safety (laying hens) was 10 × and the “PEC/PNEC, fish farmed in land-based systems” value (Risk characterisation) was 0.10. The “PEC/PNEC, freshwater sediment” value (Risk characterisation) was 0.02, the “PEC/PNEC, marine sediment” value (Risk characterisation) was 1,550 and the “PEC/PNEC, terrestrial compartment (earthworm)” value (Risk characterisation) was 0.03. For the same compound, the “PNEC, freshwater sediment” value (Risk characterisation; AF 10) was 12,500 μg/kg, the “PNEC, terrestrial compartment (earthworm)” value (Risk characterisation; AF 10) was 17,100 μg/kg and the “PNEC, freshwater compartment” value (Risk characterisation; AF 50) was 1.2 µg/L. The “PEC/PNEC, freshwater compartment” value (Risk characterisation; EQ used in terrestrial animals) was 5, the “PNECsed, marine sediment” value (Risk characterisation; equilibrium partitioning approach, AF 1,000) was 70.8 µg/kg and the “24-h NOEC (development)” value [8] was 2.9 mg/L. For the same compound, the residue in eggs [9] was “˂ LOQ^( ^d ^)”.
